# In ChEMBL document CHEMBL4049426, “Identification of the Clinical Candidate (R)-(1-(4-Fluorophenyl)-6-((1-methyl-1H-pyrazol-4-yl)sulfonyl)-4,4a,5,6,7,8-hexahydro-1H-pyrazolo[3,4-g]isoquinolin-4a-yl)(4-(trifluoromethyl)pyridin-2-yl)methanone (CORT125134): A Selective Glucocorticoid Receptor (GR) Antagonist” (J Med Chem, 2017):
# Calls of active or inactive are those of the source. The rule behind the calls is not given here.
# How the values were obtained:
# [1] = Cmax in Sprague-Dawley CD-1 rat plasma at 5 mg/kg, po administered through gavage measured up to 24 hrs by LC/MS analysis; format: ADME, organism-based; design: dose 5 mg/kg, route oral
# Procedure, shortened: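 Jugular-catheterized male Sprague Dawley CD-1 rats (220-250g). Oral arm: five rats, 5mg/kg gavage, 1mg/mL in DMSO:0.5% methylcellulose 10:90, 5mL/kg, sampled pre-dose and 0.25-24 h. i.v. arm: three rats, 1mg/kg, 0.5mg/mL in DMSO:PEG400:propylene glycol 10:45:45, sampled pre-dose and 0.08-24 h. Plasma by LC/MS.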
# androgen receptor = target: T1, androgen receptor (Homo sapiens, UniProt P10275); experiment: Inhibition of radioligand binding to androgen receptor (unknown origin) at 1 uM relative to control
# T1 sequence (P10275 whole entry): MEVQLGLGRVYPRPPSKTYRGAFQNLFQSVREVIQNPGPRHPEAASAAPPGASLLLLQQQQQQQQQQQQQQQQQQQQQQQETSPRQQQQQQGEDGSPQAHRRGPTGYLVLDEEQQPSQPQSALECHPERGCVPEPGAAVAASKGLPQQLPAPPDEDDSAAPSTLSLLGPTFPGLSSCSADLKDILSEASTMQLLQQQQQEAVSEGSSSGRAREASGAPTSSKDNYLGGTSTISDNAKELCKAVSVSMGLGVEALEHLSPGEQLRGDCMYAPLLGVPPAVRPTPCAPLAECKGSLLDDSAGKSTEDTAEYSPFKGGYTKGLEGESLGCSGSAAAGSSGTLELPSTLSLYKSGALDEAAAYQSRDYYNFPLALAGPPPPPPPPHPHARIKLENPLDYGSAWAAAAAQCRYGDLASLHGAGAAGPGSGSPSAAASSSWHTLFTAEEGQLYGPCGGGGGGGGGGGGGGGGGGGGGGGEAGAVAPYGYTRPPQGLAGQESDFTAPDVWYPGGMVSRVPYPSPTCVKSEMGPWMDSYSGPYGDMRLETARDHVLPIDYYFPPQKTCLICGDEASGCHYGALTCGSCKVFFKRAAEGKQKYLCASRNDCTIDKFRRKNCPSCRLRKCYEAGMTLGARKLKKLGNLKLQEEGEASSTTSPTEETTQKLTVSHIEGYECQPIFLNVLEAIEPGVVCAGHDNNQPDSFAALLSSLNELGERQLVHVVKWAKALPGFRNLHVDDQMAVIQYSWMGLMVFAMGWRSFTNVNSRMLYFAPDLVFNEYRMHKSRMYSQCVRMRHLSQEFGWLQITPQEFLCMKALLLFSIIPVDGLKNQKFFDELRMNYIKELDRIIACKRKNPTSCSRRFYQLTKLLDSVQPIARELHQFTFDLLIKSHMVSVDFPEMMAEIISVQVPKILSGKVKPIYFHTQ
# [2] = target: T2, Glucocorticoid receptor (Rattus norvegicus) (UniProt P06536); experiment: Partial agonist activity at rat glucocorticoid receptor in primary hepatocytes assessed as induction of tyrosine amino transferase activity at 10 uM measured after 20 hrs; format: cell-based
# T2 sequence (whole entry): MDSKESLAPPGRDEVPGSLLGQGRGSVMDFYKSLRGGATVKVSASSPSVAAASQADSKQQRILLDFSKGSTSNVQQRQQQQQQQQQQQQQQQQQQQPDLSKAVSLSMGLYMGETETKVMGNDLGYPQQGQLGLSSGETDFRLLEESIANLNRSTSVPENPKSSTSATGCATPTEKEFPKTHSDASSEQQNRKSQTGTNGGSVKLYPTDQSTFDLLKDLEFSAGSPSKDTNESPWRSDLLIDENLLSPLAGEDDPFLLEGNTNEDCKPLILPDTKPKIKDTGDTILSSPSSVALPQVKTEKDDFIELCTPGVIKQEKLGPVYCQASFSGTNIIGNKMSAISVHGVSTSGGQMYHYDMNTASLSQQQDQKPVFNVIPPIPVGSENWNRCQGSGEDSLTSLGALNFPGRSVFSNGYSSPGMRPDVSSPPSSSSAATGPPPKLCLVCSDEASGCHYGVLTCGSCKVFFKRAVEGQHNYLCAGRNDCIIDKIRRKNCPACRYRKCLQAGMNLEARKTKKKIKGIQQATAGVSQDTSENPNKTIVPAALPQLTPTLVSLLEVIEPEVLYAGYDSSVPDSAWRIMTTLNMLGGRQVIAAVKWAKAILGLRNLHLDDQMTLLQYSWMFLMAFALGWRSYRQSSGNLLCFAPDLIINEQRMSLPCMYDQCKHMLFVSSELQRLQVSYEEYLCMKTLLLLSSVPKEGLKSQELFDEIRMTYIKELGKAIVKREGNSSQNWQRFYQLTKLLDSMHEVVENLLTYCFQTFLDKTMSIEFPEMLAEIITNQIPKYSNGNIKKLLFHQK
# Rattus norvegicus [3] = experiment: (§1) In vivo antagonist activity at glucocorticoid receptor in Sprague-Dawley rat assessed as reduction in cortisone-induced plasma glucose levels at 7.5 mg/kg, po bid via gavage for 6 days pretreated for 12 hrs followed by cortisone 21-acetate treatment measured 24 hrs after last cortisone 21-acetate treatment; format: functional, organism-based
# Procedure, shortened: (§2)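 Male Sprague Dawley rats (200-250 g) got vehicle daily for a 3-day baseline, then groups of eight were dosed. Test agent was suspended in DMSO:Tween 80:0.5% HPMC (10:0.1:89.9) and given by oral gavage twice daily for 6 days. Cortisone 21-acetate was given at 30 mg/kg s.c. once daily in 1% methylcellulose. Tail-vein blood was taken 24 h after the last cortisone dose (12 h after the last test dose). Glucose was read with a clinical reagent and insulin by rat ELISA.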
# Rattus norvegicus [4] = experiment: as §1, with “rat cortisone model of exogenous Cushing's syndrome” for “rat”, “inhibition of” for “reduction in cortisone-induced”, “insulin” for “glucose”; format: functional, organism-based; procedure, shortened: as §2
# Cytochrome P450 3A4 = Cytochrome P450 3A4 (Homo sapiens, UniProt P08684); experiment: Induction of CYP3A4 in human hepatocytes; format: ADME, cell-based
# Chain of Cytochrome P450 3A4 (P08684 whole entry): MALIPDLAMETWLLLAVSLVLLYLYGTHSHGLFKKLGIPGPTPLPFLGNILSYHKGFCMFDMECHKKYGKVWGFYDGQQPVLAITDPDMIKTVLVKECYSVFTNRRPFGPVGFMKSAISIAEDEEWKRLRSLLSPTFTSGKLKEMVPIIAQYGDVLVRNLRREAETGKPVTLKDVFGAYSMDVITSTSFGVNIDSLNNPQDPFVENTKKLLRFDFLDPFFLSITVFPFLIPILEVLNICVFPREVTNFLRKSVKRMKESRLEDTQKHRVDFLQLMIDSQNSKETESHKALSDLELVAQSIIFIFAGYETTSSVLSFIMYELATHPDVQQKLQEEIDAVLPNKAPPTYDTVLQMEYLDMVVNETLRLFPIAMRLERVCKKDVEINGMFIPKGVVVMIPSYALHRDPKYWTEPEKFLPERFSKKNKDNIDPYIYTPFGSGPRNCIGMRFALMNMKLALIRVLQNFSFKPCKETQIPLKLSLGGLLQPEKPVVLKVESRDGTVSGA
smiles,measurement,setting,value
Cn1cc(S(=O)(=O)N2CCC3=Cc4c(cnn4-c4ccc(F)cc4)C[C@]3(C(=O)c3cc(C(F)(F)F)ccn3)C2)cn1 [RELACORILANT],Cmax,[1],297 ng/mL
same,inhibition at 1 µM,androgen receptor,< 10%
same,Activity,[2],Active
same,inhibition,Rattus norvegicus [3],Active
same,inhibition,Rattus norvegicus [4],Active
same,Activity,Cytochrome P450 3A4,Not Active
